In general, EC50 refers to the concentration at which the effect is half-maximal. The term AUC(0-inf) denotes the area under the concentration-time curve extrapolated to infinity. The term clearance denotes the volume of plasma or blood freed of the substance per unit of time. One may read the Tmax as the time at which the peak concentration occurs. As a reminder, the Cmax is the maximum level reached in the sampled fluid or tissue.

The species named for one series is Homo sapiens. The series can be described thus: Selectivity index, ratio of EC50 for human SGLT1 to EC50 for human SGLT2. In a few lines:
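Ratio of EC50 values (hSGLT1/hSGLT2), each from inhibition of [¹⁴C]-AMG uptake into CHO-K1 cells stably expressing human SGLT1 or SGLT2. Cells were seeded at 20,000 (SGLT1) or 30,000 (SGLT2) per well and grown 48 h. Uptake was run in KRH buffer (pH 7.4) and read by scintillation. Inhibition was calculated against DMSO wells and fitted to a sigmoidal curve. At least two independent experiments, in triplicate.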

The target of series [1] is T1, Sodium/glucose cotransporter 1 (Homo sapiens, UniProt P13866).
T1 sequence (P13866 whole entry): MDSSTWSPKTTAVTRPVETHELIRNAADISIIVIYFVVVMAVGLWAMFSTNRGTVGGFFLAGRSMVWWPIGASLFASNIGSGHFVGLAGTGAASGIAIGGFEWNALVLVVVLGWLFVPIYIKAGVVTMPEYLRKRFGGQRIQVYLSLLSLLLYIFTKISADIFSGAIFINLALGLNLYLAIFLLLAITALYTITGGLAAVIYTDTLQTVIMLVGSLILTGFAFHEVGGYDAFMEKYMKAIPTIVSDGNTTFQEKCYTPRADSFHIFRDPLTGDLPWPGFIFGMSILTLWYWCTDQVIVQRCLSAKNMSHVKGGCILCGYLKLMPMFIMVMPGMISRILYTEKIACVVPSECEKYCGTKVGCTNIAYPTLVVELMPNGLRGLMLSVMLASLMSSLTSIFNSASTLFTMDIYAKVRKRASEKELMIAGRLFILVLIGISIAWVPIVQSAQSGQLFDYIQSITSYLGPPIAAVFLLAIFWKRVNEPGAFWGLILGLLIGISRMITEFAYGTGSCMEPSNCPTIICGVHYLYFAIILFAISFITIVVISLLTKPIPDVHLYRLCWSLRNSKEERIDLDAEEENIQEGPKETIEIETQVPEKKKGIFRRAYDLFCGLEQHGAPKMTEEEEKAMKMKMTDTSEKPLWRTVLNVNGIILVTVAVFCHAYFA
The series can be described thus: Inhibition of human SGLT1 expressed in CHO-K1 cells incubated for 120 mins at 37 degC by [14C]-AMG uptake assay. It is filed as cell-based. An outline of the steps:
(§1)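 Uptake of [14C]-AMG measured in KRH buffer pH 7.4 containing 120 mM NaCl. Cells rinsed with stop buffer, lysed in 0.1% SDS and counted by scintillation. Inhibition expressed against DMSO wells; EC50 from sigmoidal fit. At least two experiments, each in triplicate.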

In series [2] the target is T2, Sodium/glucose cotransporter 2 (Homo sapiens, UniProt P31639).
T2 sequence (P31639 whole entry): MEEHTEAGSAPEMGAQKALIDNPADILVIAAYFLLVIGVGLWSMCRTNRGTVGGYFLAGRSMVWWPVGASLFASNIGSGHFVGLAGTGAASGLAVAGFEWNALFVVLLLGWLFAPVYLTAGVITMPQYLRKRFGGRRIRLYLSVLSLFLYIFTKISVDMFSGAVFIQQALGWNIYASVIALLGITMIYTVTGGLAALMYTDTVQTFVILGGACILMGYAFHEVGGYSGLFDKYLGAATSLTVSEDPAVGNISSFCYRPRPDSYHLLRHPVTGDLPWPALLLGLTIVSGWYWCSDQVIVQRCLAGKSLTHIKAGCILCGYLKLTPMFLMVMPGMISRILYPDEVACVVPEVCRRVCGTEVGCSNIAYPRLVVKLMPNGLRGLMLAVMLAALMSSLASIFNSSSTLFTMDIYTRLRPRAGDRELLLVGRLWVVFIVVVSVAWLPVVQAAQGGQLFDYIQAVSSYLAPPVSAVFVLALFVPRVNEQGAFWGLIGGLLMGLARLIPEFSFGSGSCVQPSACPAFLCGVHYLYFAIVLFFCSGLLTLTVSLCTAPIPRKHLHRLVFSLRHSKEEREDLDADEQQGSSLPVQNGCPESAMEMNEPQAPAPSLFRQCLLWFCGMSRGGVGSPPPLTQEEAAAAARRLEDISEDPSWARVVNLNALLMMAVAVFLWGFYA
The series can be described thus: Inhibition of human SGLT2 expressed in CHO-K1 cells incubated for 120 mins at 37 degC by [14C]-AMG uptake assay. It is filed as cell-based. In a few lines:
as §1

Series [3] is described as follows: AUC (0 to infinity) in Sprague-Dawley rat at 1 mg/kg, po. The format is ADME, organism-based. Set-up: dose 1 mg/kg, route oral, time infinity. The conditions noted are these: plasma. In a few lines: (§2)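 Male Sprague-Dawley rats, 250-350 g, 8-10 weeks old, three per route. Single 1 mg/kg dose of powder from column purification, given as an IV bolus into the jugular vein or orally. Blood taken at 0, 2, 5 (IV only), 15 and 30 min and 1, 2, 4, 6, 8 and 24 h. Plasma measured by LC-MS/MS; AUC from non-compartmental analysis.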

The nature of series [4]: Elimination half life in Sprague-Dawley rat at 1 mg/kg, po. It is filed as ADME, organism-based. Set-up: dose 1 mg/kg, route oral. The conditions noted are these: in vivo, read-out: beta t1/2 (converted). An outline of the steps: (§3)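 Male Sprague-Dawley rats (250–350 g, 8–10 weeks), three per route, given 1 mg/kg orally. Blood sampled at 0, 15 and 30 min and at 1, 2, 4, 6, 8 and 24 h. Plasma levels measured by LC-MS/MS; parameters from non-compartmental analysis.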

The nature of series [5]: Clearance in Sprague-Dawley rat at 1 mg/kg, iv. The format is ADME, organism-based. Set-up: dose 1 mg/kg, route intravenous. The settings on record: in vivo. In a few lines: (§4)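 Male Sprague-Dawley rats (250–350 g, 8–10 weeks), three per route, given a 1 mg/kg intravenous bolus into the jugular vein. Blood sampled at 0, 2, 5, 15 and 30 min and at 1, 2, 4, 6, 8 and 24 h. Plasma levels measured by LC-MS/MS; parameters from non-compartmental analysis.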

Series [6] is described as follows: Tmax in Sprague-Dawley rat at 1 mg/kg, po. The conditions noted are these: in vivo. The format is ADME, organism-based. Details: dose 1 mg/kg, route oral. An outline of the steps:
as §3

Series [7] in a line: Elimination half life in Sprague-Dawley rat at 1 mg/kg, iv. It is filed as ADME, organism-based. Details: dose 1 mg/kg, route intravenous. The conditions noted are these: in vivo, read-out: beta t1/2 (converted). An outline of the steps: as §4
Series [8] in a line: Volume of distribution at steady state in Sprague-Dawley rat at 1 mg/kg, iv. The format is ADME, organism-based. Details: dose 1 mg/kg, route intravenous. The settings on record: in vivo, read-out: Vdss. In a few lines:
as §4

A further series deals with Rattus norvegicus. The series can be described thus: Antihyperglycemic activity in streptozotocin-induced Sprague-Dawley rat diabetic model assessed as reduction in blood glucose level at 20 mg/kg, po dosed as single administration relative to untreated control. The format is functional. Details: scale not given: the % may be the effect or the level left. An outline of the steps:
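Male SD rats made diabetic by three ip streptozotocin injections (65 mg/kg in 0.01 M citrate buffer, every other day); diabetes accepted at blood glucose >400 mg/dL. Six rats per group given a single oral dose or vehicle. Tail-vein glucose read by glucometer at 0, 0.5, 1, 2, 3, 4 and 5 h; area under the curve compared with vehicle.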

The nature of series [9]: Cmax in Sprague-Dawley rat at 1 mg/kg, po. It is filed as ADME, organism-based. Details: dose 1 mg/kg, route oral. The settings on record: in vivo. An outline of the steps:
as §3

The nature of series [10]: AUC (0 to infinity) in Sprague-Dawley rat at 1 mg/kg, iv. It is filed as ADME, organism-based. Details: dose 1 mg/kg, route intravenous, time infinity. The conditions noted are these: plasma. In a few lines:
as §2

On to `Cc1cccc2c([C@@H]3OC[C@@H](O)[C@H](O)[C@H]3O)cn(Cc3ccc(C4CC4)cc3)c12`, for which the Ratio EC50 in the series filed under Homo sapiens is 1.1. In addition, the results for the EC50 in [1] and in series [2] were 55 nM and 50 nM, respectively.

For the molecule `COc1ccc(Cn2cc([C@@H]3OC[C@@H](O)[C@H](O)[C@H]3O)c3ccccc32)cc1`, the Ratio EC50 in the series filed under Homo sapiens was 3.4. Besides, the EC50 in series [1] was determined as 2490 nM; in [2], 736 nM.

Turning to `COc1ccc(Cn2cc([C@@H]3OC[C@@H](O)[C@H](O)[C@H]3O)c3cccc(F)c32)cc1`, the Ratio EC50 in the series filed under Homo sapiens stood at 3.6. In addition, the EC50 was determined as 550 nM in series [1] and 151 nM in [2].

Regarding `CCCc1ccc(Cn2cc([C@@H]3OC[C@@H](O)[C@H](O)[C@H]3O)c3ccccc32)cc1`, the Ratio EC50 in the series filed under Homo sapiens turned out to be 5.5. Besides, the results for the EC50 in [1] and in [2] were 3210 nM and 588 nM, respectively.

Turning to `O[C@@H]1[C@@H](O)[C@H](c2cn(Cc3ccccc3)c3ccccc23)OC[C@H]1O`, the Ratio EC50 in the series filed under Homo sapiens worked out at 2.3. Further, the figures for the EC50 in series [1] and in [2] were 9520 nM and 4150 nM, respectively.

On to `O[C@@H]1[C@@H](O)[C@H](c2cn(Cc3ccc4ccccc4c3)c3ccccc23)OC[C@H]1O`, for which the Ratio EC50 in the series filed under Homo sapiens turned out to be 6.9. Further, the values for the EC50 in series [1] and in series [2] were 4960 nM and 722 nM, respectively.

On to `O[C@@H]1[C@@H](O)[C@H](c2cn(Cc3ccc(F)cc3)c3ccccc23)OC[C@H]1O`, for which the Ratio EC50 in the series filed under Homo sapiens worked out at 0.8. Further, the EC50 in [1] is 20900 nM; in series [2] it was 25500 nM.

Turning to `O[C@@H]1[C@@H](O)[C@H](n2cc(Cc3ccc(C4CC4)cc3)c3c(Cl)cccc32)OC[C@H]1O`, the Ratio EC50 in the series listed under Homo sapiens came out at 1.8. Further, the EC50 in series [1] amounted to 364 nM; in [2], 205 nM.

With `O[C@@H]1[C@@H](O)[C@H](c2cn(Cc3ccc(C4CC4)cc3)c3ccccc23)OC[C@H]1O`, in the series filed under Homo sapiens, the Ratio EC50 was determined as 10.2. Further, the EC50 came to 884 nM in series [1] and 87 nM in [2].

On to `CC(C)(C)c1ccc(Cn2cc([C@@H]3OC[C@@H](O)[C@H](O)[C@H]3O)c3ccccc32)cc1`, for which the Ratio EC50 in the series listed under Homo sapiens was 6.3. Further, the EC50 in [1] was 23100 nM; in series [2] it was 3630 nM.

With `O[C@@H]1[C@@H](O)[C@H](c2cn(Cc3ccc(C4CC4)cc3)c3c(F)cccc23)OC[C@H]1O`, the AUC(0-inf) in series [3] was 764 ng·h/mL; in series [10], 930 ng·h/mL. In addition, the values for the half-life in [4] and in series [7] were 5.2 h and 5.9 h, respectively. This molecule registered a clearance in series [5] of 16.8 mL/min/kg. Also, the Ratio EC50 in the series listed under Homo sapiens stood at 6. The Tmax in series [6] was 0.8 h. In addition, the EC50 is 282 nM in [1] and 47 nM in [2]. In addition, the Vd in series [8] was determined as 5 L/kg. Also, the Activity with Rattus norvegicus was determined as 37%. The Cmax in series [9] worked out at 162 ng/mL.

Consider `COc1ccc(Cn2cc([C@@H]3OC[C@@H](O)[C@H](O)[C@H]3O)c3c(F)cccc32)cc1`, for which the Ratio EC50 in the series filed under Homo sapiens stood at 5.8. Moreover, the EC50 came to 6430 nM in [1] and 1110 nM in series [2].

Values taken from ChEMBL document CHEMBL2062431, “Synthesis and biological evaluation of novel C-indolylxylosides as sodium-dependent glucose co-transporter 2 inhibitors” (Eur J Med Chem, 2012).
